# According to the RNAGym collection of RNA variant scans (doi:10.1126/science.aae0568):
# This sample holds only a part of the variants without activity.
# B1: tRNA (parent)
# chain: GUUCCGUUGGCGUAAUGGUAACGCGUCUCCCUCCUAAGGAGAAGACUGCGGGUUCGAGUCCCGUACGGAACG
# Variants of: B1
# Assay: yeast fitness relative to wild type (ratio to wild type); higher = fitter; tRNA-Arg(CCU), competitive growth, 37 C, YPD
# Method in brief: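 A pool of Saccharomyces cerevisiae strains, each with a tRNA-Arg(CCU) gene variant at the native genomic locus, was competed in YPD at 37°C for 24 hours across six parallel replicates. The variants had been chemically synthesised at a 3% per-site mutation rate over 69 sites, and gene amplicons before and after competition were read by 100-nucleotide paired-end sequencing. Darwinian fitness relative to wild type rested on changes in genotype frequencies. Genotypes required ≥ 100 starting reads, and estimates < 0.5 were set to 0.5.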
row,Variant,yeast fitness
1,GUUCCGUUAGCGUAAUGGUAACGCGUGUCCUUCCUAAGGAGAAGAGUGCGCGUUCGAGUCCCGUACGGAACG [G9A C27G C31U C46G G51C],0.594
2,GUUCCGUUAGCGUAAUGGUAACGCGUGUCCCUGCUAAGGAGAAGACUGCGGGUUGGCGUCCCGUACGGAACG [G9A C27G C33G C55G A57C],≤ 0.5
3,GUUCCGUUAGCGUAAUGGUAACGCGUGUCCCUCAUAAGGAGAAGAGUGCGGGUUCGAGUCCCGUACGGAACG [G9A C27G C34A C46G],≤ 0.5
4,GUUCCGUUAGCGUAAUGGUAACGCGUGUCCCUCAUAAGGAGAAGAGUGCGGGUUAGAGUCCCAUACGGAACG [G9A C27G C34A C46G C55A G63A],≤ 0.5
5,GUUCCGUUAGCGUAAUGGUAACGCGUUUCCCUCCUAAGGAGAGGACUGCGGGUUCGAGUCCCGUACGGAACG [G9A C27U A43G],0.588
6,GUUCCGUUAGCGUAAUGGUAACGCGUUUCCCUCCUAAGGAGAAGCCUGCGGGUUCGAGUCCCGUACGGAACG [G9A C27U A45C],0.904
7,GUUCCGUUAGCGUAAUGGUAACGCGUUUCCCUCCUAAGGAGAAGAGUGCGGGUUCGAGUCCCGUACGGAACG [G9A C27U C46G],0.708
8,GUUCCGUUAGCGUAAUGGUAACGCGUUUCCCUCCUAAGGAGAAGACUGCGGGUUCAAGUCCCGUACAGAACG [G9A C27U G56A G67A],≤ 0.5
9,GUUCCGUUAGCGUAAUGGUAACGCGUCUACCUCCUAAGGAGAAGACUGCGGGUUCGAGUCCCGUACGGAACG [G9A C29A],0.735
10,GUUCCGUUAGCGUAAUGGUAACGCGUCUACAUCCUAAGGCGAAAACUGCGGGUUCGAGACCCGUACGGAACG [G9A C29A C31A A40C G44A U59A],≤ 0.5
11,GUUCCGUUAGCGUAAUGGUAACGCGUCUACCUCAUAAGGAGAAGACUGCGGGUUCGAGUCCCGUACGGAACG [G9A C29A C34A],0.576
12,GUUCCGUUAGCGUAAUGGUAACGCGUCUACCUCAUAAGGAGAAGACUGCGGGUUCGAGUCCCGUACCGAACG [G9A C29A C34A G67C],≤ 0.5
13,GUUCCGUUAGCGUAAUGGUAACGCGUCUACCUCCUAAGGAGAAGACUACGGGUUCGAGUCCCGUACGGAACG [G9A C29A G48A],≤ 0.5
14,GUUCCGUUAGCGUAAUGGUAACGCGUCUACCUCCUAAGGAGAAGACUGCAGGUUCGAGUCCCGUACGGAACG [G9A C29A G50A],0.62
15,GUUCCGUUAGCGUAAUGGUAACGCGUCUGCCUCCUAAGGAGAAGACUGCGGGUUCGAGUCCCGUACGGAACG [G9A C29G],0.555
16,GUUCCGUUAGCGUAAUGGUAACGCGUCUGCCUCCUAAGGAGAAGUGUACGGGUUCCAGUCCCGUACGGAACG [G9A C29G A45U C46G G48A G56C],≤ 0.5
17,GUUCCGUUAGCGUAAUGGUAACGCGUCUGCCUCCUAAGGAGAAGACUGCGGGUUCGGGUCCCGUACGGAACG [G9A C29G A57G],≤ 0.5
18,GUUCCGUUAGCGUAAUGGUAACGCGUCUGGCUCCUAAGGAGAAGAGUGCGGGUUCGAGUCCCGUACGGAACG [G9A C29G C30G C46G],≤ 0.5
19,GUUCCGUUAGCGUAAUGGUAACGCGUCUGCCUCCUAAGGAGAAGACUGCGGGUUCGAGUCCCGUAUGGAACG [G9A C29G C66U],≤ 0.5

row,Variant,yeast fitness
1,GUUCCGUUAGCGUAAUGGUAACGCGUCUUCCUCCUAAGGAGAGGACUGCGGGUUCGAGUCCCGUACGUAACG [G9A C29U A43G G68U],0.527
2,GUUCCGUUAGCGUAAUGGUAACGCGUCUUCUUCCUAAGGAGUAGACUGCGGGUUCGAGUCCCGUACGGAACG [G9A C29U C31U A42U],0.615
3,GUUCCGUUAGCGUAAUGGUAACGCGUCUUCCUCCUAAGGAGAAGAUUGCGGGUUCGAGUCCCGUACGGAACG [G9A C29U C46U],0.626
4,GUUCCGUUAGCGUAAUGGUAACGCGUCUUCCUCCUAAGGAGAAGACUGCGGGUUUGAGUCCCGUACGGAACG [G9A C29U C55U],0.535
5,GUUCCGUUAGCGUAAUGGUAACGCGUCUUCCACCUAAGGAGAUGACUGCGGGUUCGAGUCGCGUCGGGAACG [G9A C29U U32A A43U C61G A65C C66G],≤ 0.5
6,GUUCCGUUAGCGUAAUGGUAACGCGUCUCACUCCUAAGGAGCAGACUGCGGGUUCGAGUCCCGUACGAAACG [G9A C30A A42C G68A],≤ 0.5
7,GUUCCGUUAGCGUAAUGGUAACGCGUCUCACUCCUAAGGAGAAGCCUGAGGGUUCGAGUCCCGUACGGAACG [G9A C30A A45C C49A],0.651
8,GUUCCGUUAGCGUAAUGGUAACGCGUCUCACUCCUAAGGAGAAGACUGCGGGUUCGCGUCCCGUACGGAUCG [G9A C30A A57C A70U],≤ 0.5
9,GUUCCGUUAGCGUAAUGGUAACGCGUCUCACUCCUAAAGAGCAGACUGCGGGUUCGAGUCUCGUACGGAACG [G9A C30A G38A A42C C61U],≤ 0.5
10,GUUCCGUUAGCGUAAUGGUAACGCGUCUCGCUCCUAAGGAGACGACUGCGGGUUCGAGUCCCGUACGGAACG [G9A C30G A43C],≤ 0.5
11,GUUCCGUUAGCGUAAUGGUAACGCGUCUCGCUCCUAAGGAGAAGACUGCGGGUUCGAGUCCCGUACGGAUCG [G9A C30G A70U],0.57
12,GUUCCGUUAGCGUAAUGGUAACGCGUCUCGCUCCUAAGGAGAAGACUGCGGGUUCGACUCCCGUACGGAACG [G9A C30G G58C],≤ 0.5
13,GUUCCGUUAGCGUAAUGGUAACGCGUCUCGCCCCUAAGGAAAAGACUGCGGGUUCGUGUCCCGUACGGAACG [G9A C30G U32C G41A A57U],≤ 0.5
14,GUUCCGUUAGCGUAAUGGUAACGCGUCUCUCUACUUAGGAGAUGACUGCGGGUUCGAGUCCCGUACGGAACG [G9A C30U C33A A36U A43U],≤ 0.5
15,GUUCCGUUAGCGUAAUGGUAACGCGUCUCUCUACUUAGGAGAAGACUGUGGGUUCGAGUCCCGUACGGAACG [G9A C30U C33A A36U C49U],≤ 0.5
16,GUUCCGUUAGCGUAAUGGUAACGCGUCUCUCUCGUAAGGCGAAGACUGGGGGUUCGAGUCCCGUACGCAACG [G9A C30U C34G A40C C49G G68C],≤ 0.5
17,GUUCCGUUAGCGUAAUGGUAACGCGUCUCUCUCCUAAGGAGAAGACUGUGGGUUCGAGUCCCGAACGGAACG [G9A C30U C49U U64A],≤ 0.5
18,GUUCCGUUAGCGUAAUGGUAACGCGUCUCUCUCCUAAGGAGAAAACUGCGGGUUCGAGUCCCGUUCGGAACG [G9A C30U G44A A65U],0.578
19,GUUCCGUUAGCGUAAUGGUAACGCGUCUCUCUCCUAAGGAGAAGACUGCGGAUUCGAGUCCCGUACGGAACG [G9A C30U G52A],≤ 0.5
